TNAP act hi DEA – TNAP (human) activation, high acceptor | AID 1136 | 200,000 tested, under 10 active | activation factor at 20 µM | purified TNAP, CDP-star luminescence, 1 M DEA, 30 min; hits give high values; 0 = EDTA background, 1 = DMSO-only activity | P05186;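 active = activation factor at least 2 at 20 µM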
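Test system – human TNAP · Doses – 20 µM single point · Incubation – 30 min, room temperature · Signal – luminescent substrate turnover signal · Read-out basis – activation factor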
CHT PAM – human CHT allosteric activation; AID 488977; 310,000 tested, 0.49% active; B-score at 10 µM; Q9GZV3; CHT-expressing cells, membrane potential dye, choline EC20; hits give high values; LV-AA mutant CHT in HEK293 cells;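 active = initial fluorescence not abnormally high and integrated response B-score, plate-corrected, over 3 SD above library mean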
TNAP inh hi DEA – blocks human TNAP under high phosphate acceptor concentration | purified TNAP, CDP-star luminescence, 1 M DEA | inhibition, % at 20 µM | 200,000 tested, 0.03% active | AID 1135 | P05186;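 active = over 50% inhibition of tissue-nonspecific alkaline phosphatase at 20 µM in the single-dose screen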
ABCB6 inh 2 – blocks the human ABCB6 transporter; Q9NP58; fluorescence ratio to DMSO, % at 10 µM; 360,000 tested, 0.19% active; K562-ABCB6 porphyrin accumulation, flow cytometry, 1 h; hits give low values; AID 602162;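 active = fluorescence ratio to DMSO below 75%, the collection mean minus 3 SD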;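 also: signal is porphyrin accumulated inside mitochondria; lower ratio means ABCB6 inhibition with less porphyrin fluorescence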
CHT block – inhibits the human high affinity choline transporter; Q9GZV3; CHT-expressing cells, membrane potential dye, choline response; hits give low values; B-score at 10 µM; 310,000 tested, 0.86% active; AID 488975;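 active = B-score over 3 SD under the library average, and starting fluorescence ratio not unusually high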;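 also: choline stimulus applied at its EC90 after an EC20 pre-addition; B-score computed on integrated fluorescence ratio after choline addition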
TNAP inh no acc – blocks human TNAP activity with no phosphate acceptor present. purified TNAP, CDP-star luminescence, 30 min. inhibition, % at 20 µM. 200,000 tested, 0.26% active;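 active = tissue-nonspecific alkaline phosphatase inhibition above about 50% at 20 µM in the single-dose screen, limit read from the data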
ABCB6 inh CP1 – blocks the human ABCB6 transporter; shares compounds with ABCB6 inh 2; K562-ABCB6 porphyrin accumulation, flow cytometry, 1 h; hits give low values; ratio response (% of DMSO), % at 10 µM; 700 tested, under 10 active; AID 602430;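 active = repeat-averaged ratio response below 75% of DMSO, the collection mean minus 3 SD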;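 also: median porphyrin fluorescence at 575 nm with 488 nm excitation from mitochondria; lower ratio means less porphyrin signal so ABCB6 inhibition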
Each line names hits and unclear results; the compound was inactive in the other large screens (follow-up assays come after a bar, where shown). This is a sample that favours compounds with a hit; in the whole collection about 1.4% have one here.

COc1ccc(NC(=O)c2sc3nc4n(c(=O)c3c2C)CCC4)c(OC)c1	none (no result: TNAP act hi DEA, CHT PAM, TNAP inh hi DEA, ABCB6 inh 2, CHT block, TNAP inh no acc) | ABCB6 inh CP1 inactive
COc1ccc(C)cc1NC(=O)COCC(=O)O	ABCB6 inh 2 69 | ABCB6 inh CP1 inactive
CCOC(=O)C1CCN(S(=O)(=O)c2ccc(Cl)s2)CC1	ABCB6 inh 2 68 (no result: TNAP act hi DEA, TNAP inh hi DEA, TNAP inh no acc) | ABCB6 inh CP1 inactive
O=C(COC(=O)CSc1ccc2ccccc2c1)NCc1ccc2c(c1)OCO2	ABCB6 inh 2 65 | ABCB6 inh CP1 inactive
COc1cc(C(=O)OCCN2CCOCC2)cc(OC)c1OC	none
COc1cccc(NC(=O)c2sc3nc4n(c(=O)c3c2C)CCC4)c1	ABCB6 inh 2 24 (no result: TNAP act hi DEA, TNAP inh hi DEA, TNAP inh no acc) | ABCB6 inh CP1 inactive
CCOC(=O)N1CCN(S(=O)(=O)c2ccc(C(=O)Nc3sc4c(c3C(N)=O)CCN(CC)C4)cc2)CC1	ABCB6 inh 2 73 (no result: TNAP act hi DEA, TNAP inh hi DEA, TNAP inh no acc) | ABCB6 inh CP1 inactive
Cc1cc(Cn2nc(C(=O)NCc3cccc(C(F)(F)F)c3)cc2-c2ccccc2)on1	none (no result: TNAP act hi DEA, TNAP inh hi DEA, TNAP inh no acc)
CC1(CCC(=O)N2CCCC(N3CCN(c4cccc(C(F)(F)F)c4)CC3)C2)CC1 (configuration not stated)	none (no result: TNAP act hi DEA, TNAP inh hi DEA, TNAP inh no acc)
CC(=O)N1c2ccc(S(=O)(=O)N3CCCCC3)cc2CC1C(=O)NCc1ccccc1C (configuration not stated)	none (no result: TNAP act hi DEA, TNAP inh hi DEA, TNAP inh no acc)
CCOC(=O)C1CCN(S(=O)(=O)c2ccc(OCC)cc2)CC1	none | ABCB6 inh CP1 inactive
Cc1c(C(=O)Nc2ccc(OC(F)(F)F)cc2)sc2nc3n(c(=O)c12)CCC3	ABCB6 inh 2 66 | ABCB6 inh CP1 inactive
Nc1nc(SCC(=O)N2CCCC2)[nH]c(=O)c1-c1ccccc1	none
CC(=O)Nc1ccc(NC(=O)[C@H](C)NC(=O)c2ccco2)cc1	ABCB6 inh 2 64 (no result: TNAP act hi DEA, TNAP inh hi DEA, TNAP inh no acc) | ABCB6 inh CP1 inactive
COC(=O)c1ccc(-c2ccc(F)cc2)nc1C	ABCB6 inh 2 63 | ABCB6 inh CP1 inactive
CC1(C(=O)NS(=O)(=O)c2ccccc2OC(F)(F)F)CCN1C(=O)c1ccco1 (configuration not stated)	none (no result: TNAP act hi DEA, CHT PAM, TNAP inh hi DEA, CHT block, TNAP inh no acc)
CSc1cccc(NC(=O)c2sc3nc4n(c(=O)c3c2C)CCC4)c1	none (no result: TNAP act hi DEA, TNAP inh hi DEA, TNAP inh no acc)
COc1cc(C(C[N+](=O)[O-])c2c(C)[nH]c3ccccc23)cc(OC)c1OC (configuration not stated)	ABCB6 inh 2 74 | ABCB6 inh CP1 inactive
O=C1CC(Nc2ccc(N3CCOCC3)cc2)C(=O)N1CCc1ccccc1 (configuration not stated)	none
CCOC(=O)C1=CCN(S(=O)(=O)c2ccccc2Br)C1c1cccc(F)c1 (configuration not stated)	none (no result: TNAP act hi DEA, CHT PAM, TNAP inh hi DEA, CHT block, TNAP inh no acc)
CCOC(=O)c1ccc(S(=O)(=O)N2CCC(C(=O)OCC)CC2)cc1	ABCB6 inh 2 60 | ABCB6 inh CP1 inactive
CC(C)NC(=O)C1CCN(C2CCN(C(=O)c3scc4c3CCCC4)CC2)CC1	none
N#CCCN/N=C(\Cc1nc2ccccc2[nH]1)c1ccccc1	ABCB6 inh 2 61 | ABCB6 inh CP1 inactive
NC(=O)CSc1nnc(Cn2c(=O)sc3ccccc32)n1-c1cccc(Cl)c1	ABCB6 inh 2 66 | ABCB6 inh CP1 inactive
